Assay outcomes deposited in PubChem BioAssay by several laboratories.
An excerpt weighted towards active compounds, which were near 2.2% of everything screened.
FLuc inh counter – Photinus pyralis luciferase inhibition counter-screen | ATPLite firefly luciferase biochemical luminescence, 10 min | P08659 | inhibition, % at 10 µM | 200,000 compounds, 1.5% hits | AID 1006;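 active = inhibition above about 50% when tested at 10 µM, limit read from the data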
Target sequence (P08659 whole entry, looked up): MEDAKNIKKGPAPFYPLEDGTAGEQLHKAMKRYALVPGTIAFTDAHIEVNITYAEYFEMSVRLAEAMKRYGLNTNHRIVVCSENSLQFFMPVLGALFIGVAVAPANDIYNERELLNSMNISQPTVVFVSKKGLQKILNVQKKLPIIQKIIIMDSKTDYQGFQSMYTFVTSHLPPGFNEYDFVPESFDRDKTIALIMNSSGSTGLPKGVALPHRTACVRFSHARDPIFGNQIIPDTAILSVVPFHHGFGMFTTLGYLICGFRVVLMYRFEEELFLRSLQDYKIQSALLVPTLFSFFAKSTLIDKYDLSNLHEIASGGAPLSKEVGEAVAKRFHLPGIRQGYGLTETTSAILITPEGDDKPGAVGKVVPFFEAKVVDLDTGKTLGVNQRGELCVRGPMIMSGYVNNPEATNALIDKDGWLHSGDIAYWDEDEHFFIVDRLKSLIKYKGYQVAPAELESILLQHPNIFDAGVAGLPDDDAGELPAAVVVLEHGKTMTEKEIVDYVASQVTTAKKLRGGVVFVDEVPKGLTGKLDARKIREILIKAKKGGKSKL
APP 5'UTR act – APP 5'UTR luciferase reporter activation; 190,000 compounds, 1% hits; SH-SY5Y APP 5'UTR luciferase reporter, luminescence; zero percent = DMSO vehicle wells; AID 1276; activation, % at 2 µM;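 active = activation above a set limit, based on mean plus 3 SD of controls, cut at about 140% in these data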
PPC-1+TRAIL kill – compounds killing PPC-1 cancer cells with TRAIL present (potentiator screen, no TRAIL-free arm) | cell killing (% activity), % at 4 µM or 5 µM | AID 1443 | 220,000 compounds, 0.41% hits | PPC-1 cells + TRAIL, ATPLite viability luminescence;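 active = cell killing above 50% in the first pass at 4 µM, then a duplicate retest at 5 µM averaging 50% or more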;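 also: plate controls were cells with TRAIL plus DMSO for no effect and medium-only wells lacking cells for full effect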
FLuc stim CS – firefly luciferase counter-screen for stimulation assays | P08659 | ATPlite luciferase biochemical, luminescence, 10 min; 0 = ATP-free wells, 1 = DMSO control | activation factor at 10 µM | 200,000 tested, under 10 active | AID 1027;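 active = luciferase activation factor, scaled between plate controls, of at least 2 with compound at 10 µM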
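Material: Luciferase/luciferin reagent mix; Doses: test compounds dosed from 2 mM stocks in 100% DMSO; Schedule: 10 min incubation after luciferase reagent addition, room temperature; Measured by: luminescence from luciferase reaction; Read-out: luminescence gain marking luciferase activators.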
TRAIL sens C8 – caspase-8 TRAIL sensitization. NB7+C8 cells + TRAIL, ATPlite viability luminescence. inhibition (viability loss, TRAIL sensitization), % at 10 µM. 360,000 compounds, 1% hits;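 active = compounds causing at least 50% loss of cell viability in the single-dose screen, relative to plate controls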
NF-kB expr up – raises NF-kB expression in human neuronal cells | fold change at 12.5 µM | 190,000 compounds, 1.6% hits | NF-kB reporter expression; hits give high values; in the data active = fold change above about 3.3
* marks the source's active call; other numbers are inactive results; nt = no result given.

SMILES | FLuc inh counter | APP 5'UTR act | PPC-1+TRAIL kill | FLuc stim CS | TRAIL sens C8 | NF-kB expr up
CCOc1ccc(-c2cc(C(=O)N/N=C(\C)c3cccnc3)c3ccccc3n2)cc1 | nt | nt | nt | nt | 68* | nt
CCN=c1scc(C)n1/N=C/c1cc(Br)c(O)c(Br)c1 | 7 | 15 | 19 | 0.9 | 6 | 1.3
O=C1c2ccc([N+](=O)[O-])cc2NC(c2ccco2)N1/N=C/c1ccco1 (stereo unspecified) | nt | nt | 10 | nt | 8 | nt
O=C(O)c1cccc(N/N=C/c2sc(N3CCOCC3)nc2-c2ccccc2)c1 | 60* | 31 | 5 | 0.4 | 20 | 2.3
CCOC(=O)c1ccc(N/C=C/C(=O)C(C)(C)C)cc1 | 22 | 98 | -5 | 0.8 | 27 | 4.2*
CNc1c2cccc(C)c2nc2c(C(=O)NCCN(C)C)cccc12 | nt | nt | nt | nt | 74* | nt
CCNc1c(NS(=O)(=O)c2ccc(F)c(Cl)c2)c(=O)oc2ccccc12 | nt | nt | nt | nt | 1 | nt
CCC(C)Nc1ccc(NC(C)CC)cc1 (stereo unspecified) | nt | nt | nt | nt | 77* | nt
O=[N+]([O-])/C=C/c1c(OCc2ccccc2)ccc2ccccc12 | -4 | 9 | -17 | 1 | 60* | 0.23
O=C(NCCc1ccccc1)c1ccc([N+](=O)[O-])cc1 | 66* | 152* | 12 | 0.3 | 39 | 4.3*
CC(C)(C)c1ccc(C(=O)Nc2cccc([N+](=O)[O-])c2)cc1 | 72* | 137* | 39 | 0.3 | 55* | 7.6*
Cc1ccc2cc(CN(c3cccc(C)c3C)S(=O)(=O)c3ccccc3)c(=O)[nH]c2c1 | nt | nt | nt | nt | 18 | nt
c1ccc(CSc2ccc(-c3ccccn3)nn2)cc1 | 58* | 139* | 16 | 0.4 | 42 | 6.5*
COC(=O)c1ccc(-c2nc3cc(N)ccc3o2)cc1 | 83* | -31 | 32 | 0.2 | 56* | 2.3
CCc1c(C)c(C#N)c2[nH]c3ccccc3n2c1=S | nt | nt | 16 | nt | 19 | nt
COC1=C(N)C(=O)c2nc(C)ccc2C1=O | nt | nt | nt | nt | 91* | nt
CCc1ccc(CN(C)C(=O)c2ccc3c(c2)OCCO3)cc1 | nt | nt | nt | nt | -14 | nt
CCOC(=O)c1c2c(n(C)c1C)C(=O)C(=O)c1ccc(Br)cc1-2 | nt | 5 | nt | nt | 97* | nt
CC(=O)c1cccc(NC(=O)CSc2ccc(-c3ccco3)nn2)c1 | nt | nt | nt | nt | -4 | nt
O=C(NC1=NCCS1)c1sc2cc(F)ccc2c1Cl | 47 | 86 | -1 | 0.5 | 15 | 4.8*
Cc1nc2ccccn2c1C(=O)Nc1ccc2c(c1)OCCO2 | 54* | 58 | 27 | 0.5 | 25 | 1.1
Cc1ccc(C(=O)Nc2ccc3c(c2)ncn3C)cc1 | 41 | 140* | 11 | 0.6 | 27 | 3.5*
CCc1nnc(NC(=O)c2ccc(Cl)nc2)s1 | 53* | 51 | 27 | 0.5 | 23 | 1.3
COc1cc(Cn2c3ccc(NC(=O)NCc4ccc(F)cc4)cc3c(=O)n2C)ccc1F | nt | nt | nt | nt | 13 | nt
C(=N\Nc1nn2cnnc2c2ccccc12)/c1ccco1 | 12 | -3 | 35 | 0.9 | -1 | 1.3
SMILES | FLuc inh counter | APP 5'UTR act | PPC-1+TRAIL kill | FLuc stim CS | TRAIL sens C8 | NF-kB expr up
CCCC(NC(=O)c1c(C)noc1C)C12CC3CC(CC(C3)C1)C2 (stereo unspecified) | -6 | 13 | 13 | 1.1 | -56 | 0.93
Cc1[nH]c2ccccc2c1C(=O)CSC(=S)N(C)C1CCCCC1 | 9 | 12 | 18 | 0.9 | -4 | 0.99
O=C(/C=C/c1cccs1)NC(=S)NNC(=O)c1ccccc1O | 0 | -18 | -3 | 1 | 27 | 0.67
Cc1cc(OCC(=O)OCC(=O)Nc2cc(C(F)(F)F)ccc2N2CCOCC2)ccc1Cl | -6 | 4 | 7 | 1.1 | -3 | 1.6
Cc1nn(-c2ccccc2)c(C)c1/C=N/NC(=O)c1cc(C(C)(C)C)[nH]n1 | 0 | 2 | 24 | 1 | 52* | 0.46
COC(=O)c1cnc(SCc2ccc(Cl)cc2)n1C | -1 | 227* | 3 | 1 | -8 | 1.8
CC(=O)c1cccc(NC(=O)C2Cc3c(-c4cccc(C(C)=O)c4)ccnc3O2)c1 (stereo unspecified) | nt | nt | nt | nt | 13 | nt
Cc1ccc(-c2nn(-c3ccccc3)cc2C=O)o1 | 62* | 144* | 17 | 0.4 | 21 | 4.5*
CN1CCN(c2ccc(-c3cccc(NC(=O)COc4ccc(Cl)cc4)c3)nn2)CC1 | nt | nt | nt | nt | 62* | nt
Cc1cc2nc(-c3cccnc3SCC(=O)NC3CC3)[nH]c2cc1C | 70* | 41 | 21 | 0.3 | nt | 1.1
CC(C)OCCCNC(=O)Cn1ccc2cc(S(=O)(=O)N3CCCCC3)ccc21 | nt | nt | nt | nt | 8 | nt
Cn1c(=S)[nH]c2sc3c(c2c1=O)CCC(C(C)(C)C)C3 (stereo unspecified) | nt | nt | nt | nt | 53* | nt
Cc1ccc(/C=N/NC(=O)c2nn(C)cc2Cl)cc1 | 86* | 42 | 43 | 0.1 | 68* | 2.1
Cc1cccc(/N=C/c2c(O)[nH]c3ccccc23)n1 | 36 | 122 | 20 | 0.6 | 42 | 3.4*
Nc1ncccc1OCc1cccc(C(F)(F)F)c1 | 1 | 29 | 22 | 1 | 12 | 1.1
O=C1c2ccccc2NC(c2ccc3c(c2)OCCO3)N1c1ccc2c(c1)OCCO2 (stereo unspecified) | 18 | 85 | 42 | 0.8 | 64* | 4.4*
CN(C)C(=O)c1cccc(COc2ccc(N3C(N)=NC(N)=NC3(C)C)cc2Cl)c1 | nt | nt | nt | nt | 83* | nt
Cc1ccc(C(=O)NCCNC(=O)COc2ccc(C)c(C)c2)cn1 | nt | nt | nt | nt | 7 | nt
O=C(c1cccc([N+](=O)[O-])c1)N1CCCN(C(=O)c2cccc([N+](=O)[O-])c2)CC1 | -1 | 7 | -10 | 1 | 17 | 1.1
Cc1ccccc1NC1=C/C(=N\S(=O)(=O)c2cccs2)c2ccccc2C1=O | 1 | -10 | 26 | 1 | 90* | 0.21
Cc1ccc(/C=N/n2c(-c3ccccc3)n[nH]c2=S)cc1 | nt | nt | nt | nt | 7 | nt
Cc1ccc(CS(=O)Cc2ccc(C(=O)NCCc3ccccc3)o2)cc1 (stereo unspecified) | nt | nt | nt | nt | -12 | nt
Cc1cc(C=C2C(=O)c3ccccc3C2=O)c(C)n1-c1ccc(C(=O)O)cc1 | -7 | -2 | 8 | 1.1 | 6 | 0.98
CSCc1cc(C(=O)NC2CC2)c(N)s1 | nt | nt | nt | nt | 3 | nt
Cc1cccc2sc(NNC(=O)c3cc(-c4cccs4)nc4ccccc34)nc12 | -1 | -16 | 9 | 1 | 50* | 0.97
SMILES | FLuc inh counter | APP 5'UTR act | PPC-1+TRAIL kill | FLuc stim CS | TRAIL sens C8 | NF-kB expr up
COC1=C(Br)C(=O)c2nc(C)ccc2C1=O | nt | nt | nt | nt | 0 | nt
Cc1ccc(NC(=O)c2cnccn2)c(Br)c1 | nt | nt | nt | nt | 0 | nt
Cc1cc(C(=O)Cn2nc(C(=O)O)c3ccccc3c2=O)c(C)n1-c1cccc(C(F)(F)F)c1 | nt | nt | 5 | nt | 7 | nt
CCN=C1NN=C(c2cc(C)n(CCc3ccccc3)c2C)CS1 | -4 | -6 | 7 | 1 | -35 | 0.93
O=[N+]([O-])c1ccc(Cc2nnc(-c3ccccc3Cl)o2)cc1 | 0 | 166* | -1 | 1 | 11 | 3.6*
CC(C)C[C@H]1CNC(=S)N1CC1CCCN1C[C@H](Cc1ccc(O)cc1)N1C[C@H](Cc2ccccc2)N(CC2CCCCC2)C1=S (stereo partly specified) | nt | nt | nt | nt | 5 | nt
Cc1nc2ccccc2n1CC(=O)c1ccc(O)c(O)c1 | nt | nt | nt | nt | -14 | nt
CC(=O)Oc1ccc(Cl)cc1/C=C/c1cc(OC(C)=O)c2ccccc2n1 | -1 | -1 | 10 | 1 | nt | 1.1
